# Screening data as filed in PubChem BioAssay.
# The list is not random: actives were taken first. Their share in the collection is about 1.9%.
# LANA-H2A inh: blocks KSHV LANA binding to histone H2A/H2B. Q9QR71. cell-free LANA-H2A/H2B peptide, fluorescence polarization. inhibition, % (concentration not given with the values). actives 0.6% (n = 320,000). AID 2629; in the data active = inhibition mostly above about 10%, no sharp cut-off; inactive = mostly below about 6.7%
# CaV13 ICDI inh: Primary screen for inhibitors of IQ motif and Ca2+-dependent inactivation inhibitor domain binding in CACNA1D, Förster resonance energy transfer in living cells, …; actives 0.098% (n = 340,000); inhibition, % at 12.3 µM; HEK cells, CFP/YFP FRET ICDI-IQ, plate reader, 10 min; percent FRET-ratio fall versus neutral wells;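 active = mean replicate inhibition of at least 30% and at least 1% of replicates passing that level; inconclusive = only one of the two criteria is met; inactive = neither criterion is met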;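 note: 0% = median of the neutral control wells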
# Runt-SMMHC FRET: Runt domain-CBFb-SMMHC interaction inhibition; Q01196+Q13951; Cerulean-Runt/Venus-CBFb-SMMHC FRET ratio 530/480, 1 h; inhibition, % at 20 µM; actives 0.74% (n = 220,000); AID 1434;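 active = mean inhibition across duplicate retests at 20 µM reaching about 50%, limit read from the data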;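 note: 0% = DMSO wells and 100% = wells with excess untagged CBFb-SMMHC; inhibitors lower the FRET ratio by blocking Runt binding to CBFb-SMMHC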
# Target sequence (Q01196 whole entry, looked up, the tested form may be a part): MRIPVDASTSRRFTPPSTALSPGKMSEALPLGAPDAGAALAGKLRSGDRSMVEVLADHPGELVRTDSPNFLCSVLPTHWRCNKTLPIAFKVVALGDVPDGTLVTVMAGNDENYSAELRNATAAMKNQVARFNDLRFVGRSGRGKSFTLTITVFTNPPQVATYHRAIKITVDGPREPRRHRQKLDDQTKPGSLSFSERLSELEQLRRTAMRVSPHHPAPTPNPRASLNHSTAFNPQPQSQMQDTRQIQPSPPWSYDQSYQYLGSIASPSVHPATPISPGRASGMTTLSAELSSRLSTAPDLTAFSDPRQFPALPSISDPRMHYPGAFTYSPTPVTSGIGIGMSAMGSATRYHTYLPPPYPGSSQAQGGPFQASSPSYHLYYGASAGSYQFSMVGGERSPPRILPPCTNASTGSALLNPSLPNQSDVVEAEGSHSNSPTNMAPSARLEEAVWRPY
# Target sequence (Q13951 whole entry, looked up, the tested form may be a part): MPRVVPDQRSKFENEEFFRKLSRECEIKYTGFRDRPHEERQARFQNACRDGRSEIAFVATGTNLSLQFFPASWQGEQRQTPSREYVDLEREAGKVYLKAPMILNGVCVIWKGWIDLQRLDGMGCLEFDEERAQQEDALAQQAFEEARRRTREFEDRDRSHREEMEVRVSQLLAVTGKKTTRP
# RanGTP-Impb inh: inhibitors of RanGTP-importin-beta interaction, primary screen, biochemical, FRET, CFP-Ran, YFP-importin-beta, homogeneous; cell-free CFP-Ran/YFP-importin-beta FRET ratio; actives 1.1% (n = 300,000); inhibition, % (concentration not given with the values); AID 2216;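 active = more than half of the replicate wells show a fall in the fluorescence ratio signal beyond about 16%, limit read from the data, passing the limit was not always enough; inconclusive = exactly half of the replicate wells pass the set limit; inactive = fewer than half of replicates pass the limit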;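 note: 0% = DMSO wells and 100% = Ran loaded with GDP instead of GTP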
# Runt-CBFb FRET: inhibitors of human RUNX1 Runt domain binding to CBFb; AID 1496; inhibition, % at 20 µM; Cerulean-Runt/Venus-CBFb FRET ratio 530/480, 1 h; actives 0.46% (n = 220,000);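 active = inhibition over about 50% at 20 µM in the single-dose screen, limit read from the data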;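 note: 0% = DMSO wells and 100% = excess unlabeled CBFb competitor control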
#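 Doses: 20 µM compound in 1% DMSO | Material: Cerulean-labeled Runt domain protein | Amount: Each fluorescent fusion protein 100 nM | Schedule: Two 1 h room-temperature incubations shielded from light | Measured by: FRET fluorescence | Evaluation: Loss of energy transfer signal | Controls: Unlabeled CBFb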
# HDAC3 inh: blocks human histone deacetylase 3. O15379. recombinant HDAC3, fluorogenic peptide/trypsin coupled, fluorescence. inhibition, % at 8.3 µM. actives 0.15% (n = 320,000); in the data active = inhibition above about 26%, passing the limit was not always enough; inconclusive = no clear call, values can overlap the other calls
# Numbers without * were called inactive; ? = inconclusive; nt = no result given; + = active, no number.
SMILES,LANA-H2A inh,CaV13 ICDI inh,Runt-SMMHC FRET,RanGTP-Impb inh,Runt-CBFb FRET,HDAC3 inh
COc1ccc(OC)c(/C=C2\N=C(c3ccccc3)OC2=O)c1,42*,-20,nt,0,nt,-2
Cc1ccc(CNC(=O)CCNC(=O)c2ccc([N+](=O)[O-])cc2)cc1,4,-6,nt,nt,nt,-2
Cc1c(C(=O)Nc2ccc(F)cc2)cn2c(nc3ccccc32)c1C#N,97*,-9,-8,5,-82,-1
CN(Cc1c(C(=O)N/N=C/c2cccs2)nnn1-c1nonc1N)c1ccccc1,-2,-8,nt,-2,nt,-1
NC(=O)COc1ccc(C2c3c(oc4ccccc4c3=O)C(=O)N2CC2CCCO2)cc1 (stereo not given),197*,-7,-13,1,-6,-1
C[C@H](CO)N1C[C@H](C)[C@@H](CN(C)Cc2ccncc2)Oc2c(NC(=O)CCCCCC(=O)Nc3ccccc3N)cccc2C1=O,-6,-13,nt,nt,nt,57*
O=C(Cc1ccccc1)NN1C(=O)c2ccccc2C1=O,-2,0,-4,-3,0,-4
N#Cc1sc2nc(-c3cccs3)cc(-c3ccc(F)cc3)c2c1N,-3,-8,-95,-18,-35,?
O=C(CSc1nnnn1-c1ccccc1)Nc1ccc(N2CCOCC2)c(Cl)c1,-2,-8,2,-1,-1,1
[O-][n+]1c2ccccc2cc2ccccc21,18*,-2,nt,79*,nt,-47
Clc1ccc(NCc2cccnc2)c(Cl)c1,2,-4,nt,5,nt,-4
CCC(=O)Nc1nn(CC(C)C)c2nc3ccc(C)cc3cc12,4,-16,nt,24*,nt,-21
O=C(Nc1ccc(Cl)cn1)C1CCCN1S(=O)(=O)c1ccccc1 (stereo not given),-3,nt,3,2,0,-5
COc1ccc(C2/C(=C(/O)c3ccccc3)C(=O)C(=O)N2CC(C)O)c(OC)c1 (stereo not given),-1,-5,-1,0,0,-2
CCOC(=O)C1CCN(S(=O)(=O)c2ccc3c(c2)CC(C)N3C(=O)C2CC2)CC1 (stereo not given),-6,-4,nt,0,nt,2
O=C(Nc1ncccc1O)c1ccc2c(c1)OCO2,-3,-4,nt,6,nt,86*
Clc1ccc(-c2nnc3sc(-c4ccc(Br)o4)nn23)cc1,46*,-3,5,nt,2,-2
Cc1ccsc1/C=N/NC(=O)c1nnn(-c2nonc2N)c1C,4,-4,nt,-1,nt,6
O=C(NNC(=S)Nc1ccccc1)C1CCCCC1,3,-5,0,178*,1,0
CCC1C2CN(C(C)=O)CC=C2C(C#N)=C(N)C1(C#N)C#N (stereo not given),2,-7,25,0,8,1
Cn1c(=O)c2c(nc(N3CCN(c4ccccn4)CC3)n2Cc2ccc(Cl)cc2Cl)n(C)c1=O,0,-4,0,2,-2,10
CC(=O)NCC1(O)CCCC(C)C1 (stereo not given),19*,3,-1,4,-1,-6
Cc1ccc2c(c1C)NC(C(=O)O)C1CC=CC21 (stereo not given),27*,nt,2,-1,13,?
O=C(NNc1c2ccccc2nc2ccccc12)c1ccccc1O,0,-3,48,nt,14,-5
N#CC1=C(N)Oc2cc(N)ccc2C1c1ccccc1F (stereo not given),-4,-1,nt,121*,nt,2
SMILES,LANA-H2A inh,CaV13 ICDI inh,Runt-SMMHC FRET,RanGTP-Impb inh,Runt-CBFb FRET,HDAC3 inh
O=C(NNc1c2ccccc2nc2ccccc12)c1ccccc1Cl,2,-3,nt,27*,nt,-4
CCCCn1c(N)c(N2CCOCC2)c(=O)n(CC(=O)NC(C)c2ccccc2)c1=O (stereo not given),1,0,2,27*,2,-1
Cc1cccc(NC(=S)N/N=C/c2cccc([N+](=O)[O-])c2)c1,2,nt,0,-1,1,-1
N#C/C(=C\c1cn(Cc2ccccc2)c2ccccc12)C(=O)NCc1ccco1,6,-9,-22,-1,-11,5
O=c1oc2ccccc2cc1-c1nc2c(s1)CCCC2,1,19,42,83*,52*,3
Cc1cc(-c2ccccc2C(=O)O)on1,-5,-4,1,-3,0,-4
C#CCOCCOCCOCCNc1nc(N2CCN(C(=O)[C@H](CCC(=O)O)n3cc([C@@H](N)CC(N)=O)nn3)CC2)nc(N2CCN(C(=O)[C@H](CCC(=O)O)n3cc([C@@H](N)CC(N)=O)nn3)CC2)n1,156*,-6,nt,nt,nt,-13
Cc1ccc(-n2c(CNC(=O)c3cccs3)nnc2SCC(=O)NO)cc1,0,-6,3,2,0,53*
Cc1cc(CSc2ccccc2C(=O)O)on1,1,-3,nt,-1,nt,-2
COc1ccc(NC(=O)COc2coc(CN3CCc4ccccc43)cc2=O)cc1,-1,-5,nt,?,nt,9
Cc1ccc(C(=O)Oc2oc(-c3ccco3)nc2C=Nc2ccc(Cl)cc2)cc1,0,0,-3,1,0,?
OCCCCc1nccc2c1[nH]c1ccccc12,1,-19,-1,-2,3,-111
O=C(NCCCO)C(=O)Nc1cc2c3c(c1)CCC(=O)N3CCC2,19*,-16,nt,1,nt,2
CN(C)CCN1C(=O)C(O)=C(C(=O)c2cc3ccccc3o2)C1c1ccccn1 (stereo not given),0,nt,-10,25*,0,3
CC(C)N1CCc2c(sc(NC(=O)c3nc4ccccc4s3)c2C(N)=O)C1,-2,-63,33,0,9,4
COc1cc(OC)c(N(C)C(=O)c2cn(C)c(=O)c3cc(OC)c(OC)cc23)cc1Cl,-3,-3,nt,2,nt,54*
O=C(NNC(=S)Nc1ccccc1)C1CC1,2,-9,-3,-3,1,-4
O=C(NC1CCCC1)c1cc(-c2ccccc2)nc2ccccc12,-1,-3,nt,-1,nt,6
COc1ccc(NC(=O)CSc2nnnn2C2CC3C=CC2C3)cc1 (stereo not given),1,-3,nt,1,nt,2
Cn1c(SCC(=O)Nc2ccc(Br)cn2)nnc1C1CC1,2,-5,nt,nt,nt,-2
O=C(CCCSc1nc2ccccc2[nH]1)NCc1ccccc1Cl,-9,-2,4,0,0,3
C=CCOc1c(Br)cc(C2C3=C(CCCC3=O)N(C)C3=C2C(=O)CCC3)cc1OCC,2,0,nt,101*,96*,-19
C=CCOc1ccc(C2C3=C(CCCC3=O)N(CC(=O)O)C3=C2C(=O)CCC3)cc1OCC,2,-2,nt,2,nt,1
Nc1nnc(CCC2CCCCC2)s1,0,-8,0,0,0,-1
